According to ChEMBL document CHEMBL1148785, “Second generation tetrahydroquinoline-based protein farnesyltransferase inhibitors as antimalarials” (J Med Chem, 2007):

Key:
Plasmodium falciparum [1] = test: Inhibition of Plasmodium falciparum protein farnesyltransferase at 0.5 nM by scintillation proximity assay
Plasmodium falciparum [2] = test: Antimalarial activity against Plasmodium falciparum 3D7; assay type: functional; conditions: read-out: ED50 (the source's name)
Summary of the method: (§1)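 Asynchronous culture in type A+ erythrocytes at 0.5% parasitemia and 0.5% hematocrit, grown in RPMI-1640 with 20% heat-inactivated human A+ plasma. Compound was serially diluted from a top final 5 µM, with DMSO vehicle as 100% growth. Plates ran 48 h at 37 °C under 5% CO2/5% O2/90% N2, then [3H]-hypoxanthine (0.3 µCi) for 24 h. Filter-harvested counts were corrected for the uninfected-RBC background. ED50 by linear regression; duplicates averaged.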

Plasmodium falciparum [3] = test: Inhibition of Plasmodium falciparum protein farnesyltransferase at 50 nM by scintillation proximity assay
Plasmodium falciparum [4] = test: Antimalarial activity against Plasmodium falciparum K1; assay type: functional; conditions: read-out: ED50 (the source's name); summary of the method: as §1
Plasmodium falciparum [5] = test: Inhibition of Plasmodium falciparum protein farnesyltransferase at 5 nM by scintillation proximity assay
[6] = Inhibition of Plasmodium falciparum protein farnesyltransferase by scintillation proximity assay
[7] = molecular target: Protein farnesyltransferase (Rattus norvegicus); test: Inhibition of protein farnesyltransferase

Structure (SMILES) | inhibition (Plasmodium falciparum [1]) | EC50 (Plasmodium falciparum [2]; Plasmodium falciparum, 3D7) | inhibition (Plasmodium falciparum [3]) | EC50 (Plasmodium falciparum [4]; Plasmodium falciparum, K1) | inhibition (Plasmodium falciparum [5]) | IC50 [6] | IC50 [7] | EC50 (Plasmodium falciparum [2]) | EC50 (Plasmodium falciparum [4])
Cn1cncc1CN1CC(N(CC2CCN(C(=O)CC(F)(F)F)CC2)S(=O)(=O)c2ccccn2)Cc2cc(C#N)ccc21 (stereo not given) | 77% | 43 nM | 98% | 55 nM | 30% | 2 nM |  |  | 
Cn1cncc1CN1CC(N(CC(=O)NC(C)(C)C)S(=O)(=O)c2ccc(F)cc2)Cc2cc(C#N)ccc21 (stereo not given) | 30% | > 5000 nM | 71% | 5000 nM | 33% | 42 nM |  |  | 
Cn1cncc1CN1CC(N(Cc2cc3nsnc3cc2Cl)S(=O)(=O)c2ccccn2)Cc2cc(C#N)ccc21 (stereo not given) |  | 3000 nM | 53% | 3000 nM | 4% |  | 10 nM |  | 
Cn1cncc1CN1CC(N(CC(=O)OC(C)(C)C)C(=O)c2ccccc2)Cc2cc(C#N)ccc21 (stereo not given) |  | > 5000 nM |  | > 5000 nM |  | > 50 nM |  |  | 
Cn1cncc1CN1CC(N(CC2CCN(S(C)(=O)=O)CC2)S(=O)(=O)c2ccccn2)Cc2cc(C#N)ccc21 (stereo not given) | 93% | 62 nM | 99% | 50 nM | 45% | 0.9 nM |  |  | 
COCCCN(C1Cc2cc(C#N)ccc2N(Cc2cncn2C)C1)S(=O)(=O)c1cn(C)cn1 (stereo not given) | 25% | 75 nM | 99% | 50 nM | 92% |  | 7.5 nM |  | 
Cc1cc(C(=O)N(CC(=O)OC(C)(C)C)C2Cc3cc(C#N)ccc3N(Cc3cncn3C)C2)no1 (stereo not given) |  | > 5000 nM |  | > 5000 nM |  | > 50 nM |  |  | 
COC(=O)N1CCC(CN(C2Cc3cc(C#N)ccc3N(Cc3cncn3C)C2)S(=O)(=O)c2ccccn2)CC1 (stereo not given) [listing 1 of 3 here] |  |  |  |  |  | 0.58 nM |  | 16 nM | 15 nM
COC(=O)N1CCC(CN(C2Cc3cc(C#N)ccc3N(Cc3cncn3C)C2)S(=O)(=O)c2ccccn2)CC1 (stereo not given) [listing 2 of 3 here] |  |  |  |  |  | 0.29 nM |  | 11 nM | 13 nM
CCC(=O)N1CCC(CN(C2Cc3cc(C#N)ccc3N(Cc3cncn3C)C2)S(=O)(=O)c2ccccn2)CC1 (stereo not given) | 82% | 16 nM | 99% | 25 nM | 20% | 0.8 nM |  |  | 
CC(=O)N1CCC(CN(C2Cc3cc(C#N)ccc3N(Cc3cncn3C)C2)S(=O)(=O)c2ccccn2)CC1 (stereo not given) | 65% | 37 nM | 94% | 95 nM | 29% | 2.4 nM |  |  | 
Cn1cncc1CN1CC(N(CC2CCN(C(=O)C3CC3)CC2)S(=O)(=O)c2ccccn2)Cc2cc(C#N)ccc21 (stereo not given) | 94% | 11.5 nM | 100% | 10 nM | 39% | 0.75 nM |  |  | 
CC(C)C(=O)N1CCC(CN(C2Cc3cc(C#N)ccc3N(Cc3cncn3C)C2)S(=O)(=O)c2ccccn2)CC1 (stereo not given) | 91% | 18 nM | 98% | 13 nM | 24% | 0.6 nM |  |  | 
COC(=O)N1CCC(CN(C2Cc3cc(C#N)ccc3N(Cc3cncn3C)C2)S(=O)(=O)c2ccccn2)CC1 (stereo not given) [listing 3 of 3 here] |  |  |  |  |  | 2.7 nM |  | 95 nM | 75 nM
Cn1cncc1CN1CC(N(CC(=O)NC(C)(C)C)S(=O)(=O)c2c[nH]cn2)Cc2cc(C#N)ccc21 (stereo not given) | 10% | > 5000 nM | 15% | > 5000 nM | 14% | 800 nM |  |  | 
Cn1cncc1CN1CC(N(Cc2ccc3ccccc3c2Br)S(=O)(=O)c2ccccn2)Cc2cc(C#N)ccc21 (stereo not given) |  |  | 55% |  | 13% |  | 440 nM |  | 
Cn1cncc1CN1CC(N(CC2CCN(C(=O)C(C)(C)C)CC2)S(=O)(=O)c2ccccn2)Cc2cc(C#N)ccc21 (stereo not given) | 76% | 48 nM | 99% | 75 nM | 17% | 1.2 nM |  |  | 
Cn1cnc(S(=O)(=O)N(Cc2ccsc2)C2Cc3cc(C#N)ccc3N(Cc3cncn3C)C2)c1 (stereo not given) |  | 12 nM | 99% | 2 nM |  | 0.4 nM |  |  | 
Cn1cnc(S(=O)(=O)N(CCCCC(=O)NCCN)C2Cc3cc(C#N)ccc3N(Cc3cncn3C)C2)c1 (stereo not given) |  | 250 nM |  | 130 nM |  | 0.9 nM |  |  | 
Cn1cnc(S(=O)(=O)N2CCC(CN(C3Cc4cc(C#N)ccc4N(Cc4cncn4C)C3)S(=O)(=O)c3ccccn3)CC2)c1 (stereo not given) | 60% | 700 nM | 92% | 650 nM | 20% |  |  |  | 
COC(=O)N1CCC(CN(C2Cc3cc(C#N)ccc3N(Cc3cncn3C)C2)S(=O)(=O)N(C)C)CC1 (stereo not given) | 0% | 1600 nM | 58% | 2400 nM | 19% |  |  |  | 

Structure (SMILES) | inhibition (Plasmodium falciparum [1]) | EC50 (Plasmodium falciparum [2]; Plasmodium falciparum, 3D7) | inhibition (Plasmodium falciparum [3]) | EC50 (Plasmodium falciparum [4]; Plasmodium falciparum, K1) | inhibition (Plasmodium falciparum [5]) | IC50 [6] | IC50 [7] | EC50 (Plasmodium falciparum [2]) | EC50 (Plasmodium falciparum [4])
C=C(C)CN(C1Cc2cc(-c3ccccc3)ccc2N(Cc2cn(C)cn2)C1)S(=O)(=O)c1cn(C)cn1 (stereo not given) | 22% | 640 nM | 99% | 475 nM | 89% |  |  |  | 
COC(=O)N1CCC(CN(C2Cc3cc(C#N)ccc3N(Cc3cncn3C)C2)S(=O)(=O)c2ccc(C(=O)O)o2)CC1 (stereo not given) | 5% | > 5000 nM | 89% | 675 nM | 49% |  |  |  | 
CN(C)CCN(C1Cc2cc(C#N)ccc2N(Cc2cncn2C)C1)S(=O)(=O)c1cn(C)cn1 (stereo not given) | 0% | 2700 nM | 64% | 3100 nM | 15% |  |  |  | 
CCS(=O)(=O)N(Cc1ccccc1F)C1Cc2cc(C#N)ccc2N(Cc2cncn2C)C1 (stereo not given) | 0% | 820 nM | 61% | 2100 nM | 11% |  |  |  | 
Cn1cncc1CN1CC(N(CC(=O)NC(C)(C)C)S(=O)(=O)CCN)Cc2cc(C#N)ccc21 (stereo not given) | 5% | > 5000 nM | 11% | > 5000 nM | 10% |  |  |  | 
CN(CCCN(C1Cc2cc(C#N)ccc2N(Cc2cncn2C)C1)S(=O)(=O)c1ccccn1)C(=O)OC(C)(C)C (stereo not given) | 35% | 130 nM | 86% | 170 nM | 80% |  |  |  | 
Cn1cncc1CN1CC(N(CCOc2cccc3c2OCCO3)S(=O)(=O)c2ccccn2)Cc2cc(C#N)ccc21 (stereo not given) | 10% | 810 nM | 88% | 1450 nM | 41% |  |  |  | 
Cn1cnc(S(=O)(=O)N(CC(=O)NC(C)(C)C)C2Cc3cc(C(=O)O)ccc3N(Cc3cncn3C)C2)c1 (stereo not given) | 0% | 3500 nM | 80% | 1420 nM | 29% |  |  |  | 
Cn1cncc1CN1CC(N(CC2CCN(C(=O)NC(C)(C)C)CC2)S(=O)(=O)c2ccccn2)Cc2cc(C#N)ccc21 (stereo not given) | 84% | 320 nM | 98% | 150 nM | 28% |  |  |  | 
Cn1cncc1CN1CC(N(Cc2ccc(S(C)(=O)=O)cc2)S(=O)(=O)c2ccccc2)Cc2cc(C#N)ccc21 (stereo not given) | 38% | 165 nM | 99% | 330 nM | 91% |  |  |  | 
Cc1ccccc1CN(C1Cc2cc(-c3ccccc3)ccc2N(Cc2cn(C)cn2)C1)S(=O)(=O)c1cn(C)cn1 (stereo not given) | 0% | 2900 nM | 46% | 1800 nM | 0% |  |  |  | 
Cn1cncc1CN1CC(N(CCc2ccc(F)cc2)S(=O)(=O)c2ccccn2)Cc2cc(C#N)ccc21 (stereo not given) | 9% | 200 nM | 96% | 650 nM | 71% |  |  |  | 
Cn1cncc1CN1CC(N(CCNC(=O)OC(C)(C)C)S(=O)(=O)c2ccccn2)Cc2cc(C#N)ccc21 (stereo not given) | 9% | 230 nM | 91% | 240 nM | 48% |  |  |  | 
Cn1cnc(S(=O)(=O)N(Cc2ccc3nonc3c2)C2Cc3cc(C#N)ccc3N(Cc3cncn3C)C2)c1 (stereo not given) | 30% | 56 nM | 99% | 65 nM | 95% |  |  |  | 
Cn1cncc1CN1CC(N(CC2CCN(C(=O)c3ccc(Cl)cc3)CC2)S(=O)(=O)c2ccccn2)Cc2cc(C#N)ccc21 (stereo not given) | 7% | 460 nM | 26% | 1700 nM | 0% | 900 nM |  |  | 
Cn1cnc(C(=O)N(CC(=O)OC(C)(C)C)C2Cc3cc(C#N)ccc3N(Cc3cncn3C)C2)c1 (stereo not given) |  | > 5000 nM |  | > 5000 nM |  | > 50 nM |  |  | 
Cn1cncc1CN1CC(N(Cc2ccccc2C(F)(F)F)S(=O)(=O)c2ccccn2)Cc2cc(C#N)ccc21 (stereo not given) | 0% | 650 nM | 91% | 3000 nM | 38% |  |  |  | 
Cn1cncc1CN1CC(N(CC2CCN(C(=O)OC(C)(C)C)CC2)S(=O)(=O)c2ccccn2)Cc2cc(C#N)ccc21 (stereo not given) | 19% |  | 100% | 180 nM | 89% |  | 7 nM |  | 
CCNC(=O)N1CCC(CN(C2Cc3cc(C#N)ccc3N(Cc3cncn3C)C2)S(=O)(=O)c2ccccn2)CC1 (stereo not given) | 95% | 67 nM | 98% | 65 nM | 60% | 0.65 nM |  |  | 
Cn1cnc(S(=O)(=O)N(CCc2ccccc2C(F)(F)F)C2Cc3cc(C#N)ccc3N(Cc3cncn3C)C2)c1 (stereo not given) | 8% | 65 nM | 99% | 70 nM | 82% |  |  |  | 
